{"source": "ChEMBL document CHEMBL4346727", "about": "“Synthesis and pharmacological evaluation of novel N-Mannich bases derived from 5,5-diphenyl and 5,5-di(propan-2-yl)imidazolidine-2,4-dione core” (Bioorg Med Chem Lett, 2019)", "key": {"Mus musculus [1]": {"tested_on": "Mus musculus", "experiment": "Anticonvulsant activity in CD1 mouse assessed as protection against 32 mA current-induced seizure at 50 mg/kg, ip measured after 30 mins by 6 Hz psychomotor seizure test"}, "Rattus norvegicus [2]": {"tested_on": "Rattus norvegicus", "experiment": "Anticonvulsant activity in po dosed Sprague-Dawley rat assessed as time to peak effect on protection against 150 mA current-induced seizures", "assay_type": "functional", "in_short": "(§1)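 Median effective doses were quantified in the maximal electroshock, subcutaneous pentylenetetrazole and 6 Hz tests after intraperitoneal dosing in mice or oral dosing in rats, at the time of peak effect. ED50 values are reported with ranges in parentheses.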"}, "Mus musculus [3]": {"tested_on": "Mus musculus", "experiment": "Antiallodynic activity in CD1 mouse assessed as reduction in oxaliplatin-induced neuropathic pain in early phase by measuring paw withdrawal force at 11 mg/kg, ip measured after 3 hrs by Von Frey test relative to untreated control", "assay_type": "functional", "set-up": "scale not given: the % may be the effect or the level left"}, "[4]": {"experiment": "Neurotoxicity in CD1 mouse at 50 mg/kg, ip measured after 2 hrs by rotarod test", "settings": "in vivo"}, "Rattus norvegicus [5]": {"tested_on": "Rattus norvegicus", "experiment": "Anticonvulsant activity in po dosed Sprague-Dawley rat assessed as protection against subcutaneous pentylenetetrazole-induced seizures", "assay_type": "functional"}, "[6]": {"experiment": "Neurotoxicity in CD1 mouse at 25 mg/kg, ip measured after 2 hrs by rotarod test", "settings": "in vivo"}, "Rattus norvegicus [7]": {"tested_on": "Rattus norvegicus", "experiment": "Anticonvulsant activity in Sprague-Dawley rat assessed as protection against 150 mA current-induced seizure at 30 mg/kg, po measured after 1 hr by maximal electroshock seizure test", "assay_type": "functional, organism-based", "in_short": "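Rats received 30 mg/kg orally and were given maximal electroshock at 0.25, 0.5, 1, 2, 4 and 6 h. Read-out is the number of rats protected out of four.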"}, "Mus musculus [8]": {"tested_on": "Mus musculus", "experiment": "Anticonvulsant activity in CD1 mouse assessed as protection against 32 mA current-induced seizure at 100 mg/kg, ip measured after 2 hrs by 6 Hz psychomotor seizure test"}, "[9]": {"experiment": "Neurotoxicity in CD1 mouse at 50 mg/kg, ip measured after 30 mins by rotarod test", "settings": "in vivo, 0.5 h"}, "Rattus norvegicus [10]": {"tested_on": "Rattus norvegicus", "experiment": "Anticonvulsant activity in po dosed Sprague-Dawley rat assessed as time to peak effect on protection against 32 mA current-induced seizure by 6 Hz psychomotor seizure test", "assay_type": "functional"}, "[11]": {"experiment": "Protection index, ratio of TD50 for neurotoxicity in po dosed Sprague-Dawley rat by rotarod test to ED50 for anticonvulsant activity in po dosed Sprague-Dawley rat by maximal electroshock seizure test", "assay_type": "toxicity, organism-based", "settings": "in vivo, read-out: Ratio TD50/ED50"}, "[12]": {"experiment": "Neurotoxicity in Sprague-Dawley rat at 30 mg/kg, po measured after 15 mins by rotarod test", "assay_type": "toxicity, organism-based", "settings": "in vivo, 0.25 h", "in_short": "(§2)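 Rats given one oral dose of 30 mg/kg and tested on the rotarod at 0.25, 0.5, 1, 2, 4 and 6 h.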"}, "Mus musculus [13]": {"tested_on": "Mus musculus", "experiment": "Anticonvulsant activity in CD1 mouse assessed as protection against 32 mA current-induced seizure at 50 mg/kg, ip measured after 1 hr by 6 Hz psychomotor seizure test"}, "[14]": {"experiment": "Neurotoxicity in po dosed Sprague-Dawley rat model by rotarod test", "assay_type": "toxicity, organism-based", "settings": "in vivo", "in_short": "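Rats dosed orally; neurotoxicity scored on the rotarod. Screening used a fixed 30 mg/kg, with animals checked at 0.25, 0.5, 1, 2, 4 and 6 h; the reading is the number of four rats showing neurotoxicity. In quantitative runs, a median toxic dose (TD50, mg/kg) was determined after oral dosing at the time of peak effect.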"}, "[15]": {"experiment": "Neurotoxicity in Sprague-Dawley rat at 30 mg/kg, po measured after 4 hr by rotarod test", "assay_type": "toxicity, organism-based", "settings": "in vivo", "in_short": "as §2"}, "[16]": {"experiment": "Protection index, ratio of TD50 for neurotoxicity in ip dosed CD1 mouse by rotarod test to ED50 for anticonvulsant activity in CD1 mouse by 6 Hz psychomotor seizure test", "assay_type": "toxicity, organism-based", "settings": "in vivo, read-out: Ratio TD50/ED50"}, "[17]": {"experiment": "Neurotoxicity in ip dosed CD1 mouse and measured after 4 hrs by rotarod test", "assay_type": "toxicity, organism-based", "settings": "in vivo", "in_short": "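Mice dosed intraperitoneally at 30, 100 and 300 mg/kg, then tested on the rotarod at 0.5 h and 4 h. The value recorded is the minimum dose at which neurotoxicity appeared. A dash means no neurotoxicity at the top dose of 300 mg/kg.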"}, "Mus musculus [18]": {"tested_on": "Mus musculus", "experiment": "Anticonvulsant activity in CD1 mouse assessed as protection against subcutaneous pentylenetetrazole-induced seizures at 300 mg/kg, ip and measured after 0.5 hrs", "assay_type": "functional, organism-based", "in_short": "(§3)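 Mice were screened after intraperitoneal doses of 30, 100 and 300 mg/kg in the maximal electroshock and subcutaneous pentylenetetrazole tests, examined at 0.5 and 4 h. The value recorded is the minimum dose showing activity. No activity up to 300 mg/kg is scored as absent.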"}, "Mus musculus [19]": {"tested_on": "Mus musculus", "experiment": "Anticonvulsant activity in CD1 mouse assessed as protection against 32 mA current-induced seizure at 100 mg/kg, ip measured after 1 hr by 6 Hz psychomotor seizure test"}, "Mus musculus [20]": {"tested_on": "Mus musculus", "experiment": "Antiallodynic activity in CD1 mouse assessed as reduction in oxaliplatin-induced neuropathic pain in late phase by measuring paw withdrawal force at 11 mg/kg, ip measured after 7 days by Von Frey test relative to untreated control", "assay_type": "functional", "set-up": "scale not given: the % may be the effect or the level left"}, "[21]": {"experiment": "Protection index, ratio of TD50 for neurotoxicity in ip dosed CD1 mouse by rotarod test to ED50 for anticonvulsant activity in ip dosed CD1 mouse by maximal electroshock seizure test", "assay_type": "toxicity, organism-based", "settings": "in vivo, read-out: Ratio TD50/ED50"}, "Rattus norvegicus [22]": {"tested_on": "Rattus norvegicus", "experiment": "Anticonvulsant activity in po dosed Sprague-Dawley rat assessed as protection against 150 mA current-induced seizures", "assay_type": "functional", "in_short": "as §1"}, "Mus musculus [23]": {"tested_on": "Mus musculus", "experiment": "[…] in CD1 mouse model assessed as formalin-induced nociception by measuring AUC during acute phase at 11 mg/kg, ip measured for 5 mins by formalin test relative to control", "assay_type": "functional"}, "Rattus norvegicus [24]": {"tested_on": "Rattus norvegicus", "experiment": "Anticonvulsant activity in po dosed Sprague-Dawley rat assessed as time to peak effect on protection against subcutaneous pentylenetetrazole-induced seizures", "assay_type": "functional"}, "[25]": {"experiment": "Neurotoxicity in Sprague-Dawley rat at 30 mg/kg, po measured after 2 hr by rotarod test", "assay_type": "toxicity, organism-based", "settings": "in vivo", "in_short": "as §2"}, "[26]": {"experiment": "Neurotoxicity in po dosed Sprague-Dawley rat assessed as time to peak effect by rotarod test", "assay_type": "toxicity, organism-based", "settings": "in vivo"}, "Mus musculus [27]": {"tested_on": "Mus musculus", "experiment": "Potency index, ratio of phenytoin ED50 to compound ED50 for anticonvulsant activity in ip dosed CD1 mouse by 6 Hz psychomotor seizure test", "assay_type": "functional"}, "Mus musculus [28]": {"tested_on": "Mus musculus", "experiment": "Anticonvulsant activity in CD1 mouse assessed as protection against 32 mA current-induced seizure at 50 mg/kg, ip measured after 15 mins by 6 Hz psychomotor seizure test"}, "[29]": {"experiment": "Neurotoxicity in CD1 mouse at 25 mg/kg, ip measured after 4 hrs by rotarod test", "settings": "in vivo"}, "Mus musculus [30]": {"tested_on": "Mus musculus", "experiment": "Anticonvulsant activity in ip dosed CD1 mouse assessed as protection against 50 mA current-induced seizure and measured after 0.5 hrs by maximal electroshock seizure test", "assay_type": "functional", "settings": "read-out: MED", "in_short": "as §3"}, "Mus musculus [31]": {"tested_on": "Mus musculus", "experiment": "Anticonvulsant activity in CD1 mouse assessed as protection against 32 mA current-induced seizure at 100 mg/kg, ip measured after 30 mins by 6 Hz psychomotor seizure test"}}, "note": "Active and inactive are the calls of the source. Unless noted, the calls are words filed in the database; no cut-off is given here.", "data": [{"molecule": "CN1CCN(CN2C(=O)NC(c3ccccc3)(c3ccccc3)C2=O)CC1", "values": [{"measurement": "Activity", "setting": "Mus musculus [1]", "result": "Active"}, {"measurement": "Time", "setting": "Rattus norvegicus [2]", "result": 2, "unit": "h"}, {"measurement": "Activity", "setting": "Mus musculus [3]", "result": 53, "unit": "%"}, {"measurement": "Activity", "setting": "[4]", "result": "Non-Toxic"}, {"measurement": "ED50", "setting": "Rattus norvegicus [5]", "result": "> 250", "unit": "mg/kg"}, {"measurement": "Activity", "setting": "[6]", "result": "Non-Toxic"}, {"measurement": "Activity", "setting": "Rattus norvegicus [7]", "result": "Active"}, {"measurement": "Activity", "setting": "Mus musculus [8]", "result": "Active"}, {"measurement": "Activity", "setting": "[9]", "result": "Non-Toxic"}, {"measurement": "Time", "setting": "Rattus norvegicus [10]", "result": 2, "unit": "h"}, {"measurement": "selectivity ratio", "setting": "[11]", "result": "> 13"}, {"measurement": "Activity", "setting": "[12]", "result": "Non-Toxic"}, {"measurement": "Activity", "setting": "Mus musculus [13]", "result": "Active"}, {"measurement": "TD50", "setting": "[14]", "result": "> 500", "unit": "mg/kg"}, {"measurement": "Activity", "setting": "[15]", "result": "Non-Toxic"}, {"measurement": "selectivity ratio", "setting": "[16]", "result": 6.19}, {"measurement": "MTC", "setting": "[17]", "result": 100, "unit": "mg/kg"}, {"measurement": "MED", "setting": "Mus musculus [18]", "result": "inactive"}, {"measurement": "Activity", "setting": "Mus musculus [19]", "result": "Active"}, {"measurement": "Activity", "setting": "Mus musculus [20]", "result": 61, "unit": "%"}, {"measurement": "selectivity ratio", "setting": "[21]", "result": 6.78}, {"measurement": "ED50", "setting": "Rattus norvegicus [22]", "result": 38.5, "unit": "mg/kg"}, {"measurement": "Activity", "setting": "Mus musculus [23]", "result": 67.52, "unit": "%"}, {"measurement": "Time", "setting": "Rattus norvegicus [24]", "result": 2, "unit": "h"}, {"measurement": "Activity", "setting": "[25]", "result": "Non-Toxic"}, {"measurement": "Time", "setting": "[26]", "result": 2, "unit": "h"}, {"measurement": "Ratio ED50", "setting": "Mus musculus [27]", "result": 5}, {"measurement": "Activity", "setting": "Mus musculus [28]", "result": "Active"}, {"measurement": "Activity", "setting": "[29]", "result": "Non-Toxic"}, {"measurement": "minimal effective dose", "setting": "Mus musculus [30]", "result": 10, "unit": "mg/kg"}, {"measurement": "Activity", "setting": "Mus musculus [31]", "result": "Active"}]}]}
